Sampled rows, rich in hits. Any-hit rate of the full collection: about 2.5%.
SENP6 block: SENP6 protease inhibitors, primary screen, biochemical, luminescence, uHTS; inhibition, % at 10 µM; 330,000 tested, 1.8% active; Recombinant SENP6 catalytic domain, aminoluciferin luminescence;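 active = inhibition above about 50% at the single tested dose, limit read from the data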;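 also: plate controls were DMSO wells with enzyme for no effect and DMSO wells lacking enzyme for full effect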
SENP8 block-1: human SENP8 protease inhibitors, primary screen, biochemical, fluorescence, Nedd8 protein substrate, uHTS. Sentrin-specific protease 8 (Homo sapiens), Q96LD8. recombinant SENP8. inhibition, % at 20 µM. 360,000 tested, 0.64% active; in the data active = inhibition mostly above about 40%, no sharp cut-off; inactive = mostly below about 27%
Target sequence (Q96LD8 whole entry, looked up): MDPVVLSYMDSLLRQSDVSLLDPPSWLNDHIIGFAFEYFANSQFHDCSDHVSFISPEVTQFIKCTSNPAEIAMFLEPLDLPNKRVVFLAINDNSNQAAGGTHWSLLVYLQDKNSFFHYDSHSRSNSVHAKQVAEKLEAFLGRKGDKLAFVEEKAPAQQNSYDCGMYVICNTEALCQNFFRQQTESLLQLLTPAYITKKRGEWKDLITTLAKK
SENP7 inh: SENP7 protease inhibitors, primary screen, biochemical, luminescence, uHTS; recombinant SENP7, Z-RLRGG-aminoluciferin luminescence, 40 min; inhibition, % at 5 µM; Sentrin-specific protease 7 (Homo sapiens), Q9BQF6; 330,000 tested, 1.5% active;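 active = inhibition above about 50% at the single test dose, limit read from the data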;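 also: plate controls were DMSO with enzyme for no effect and no enzyme buffer wells for full effect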
SENP1 FRET inh: human SENP1 catalytic domain inhibitors, primary screen, biochemical, FRET, uHTS | Sentrin-specific protease 1 (Homo sapiens), Q9P0U3 | recombinant SENP1 catalytic domain, CyPet-SUMO1-YPet FRET cleavage | inhibition, % at 10 µM | 360,000 tested, 0.21% active;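 active = inhibition at least 30% at 10 µM, raw YFP signal under a set limit, fluorescence ratio 0.5 to 1.5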;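 also: 0% = enzyme with DMSO and 100% = no enzyme wells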
Target sequence (Q9P0U3 419-644 limits assumed): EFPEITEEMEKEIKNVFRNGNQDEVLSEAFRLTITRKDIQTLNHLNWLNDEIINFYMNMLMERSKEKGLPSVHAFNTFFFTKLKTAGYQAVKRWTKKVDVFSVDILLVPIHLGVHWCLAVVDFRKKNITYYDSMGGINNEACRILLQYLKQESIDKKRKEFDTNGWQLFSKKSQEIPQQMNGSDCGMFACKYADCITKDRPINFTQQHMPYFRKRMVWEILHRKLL
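Material – human SENP1 catalytic domain · Input – SENP1 enzyme, 20 pM final · Compound dosing – single concentration of 10 µM compound, 0.5% DMSO final · Timing – enzyme reaction for 50 min at room temperature, dark · Measured by – FRET fluorescence in CFP and YFP emission channels · Control set – no-enzyme wells low, DMSO-plus-enzyme wells high control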
SENP8 block-2: SENP8 protease inhibitors, primary screen, biochemical, luminescence; Sentrin-specific protease 8 (Homo sapiens), Q96LD8; purified SENP8, Z-RLRGG-aminoluciferin cleavage; inhibition, % at 10 µM; 330,000 tested, 1.2% active; AID 2540, 2010; in the data active = inhibition above about 50%
SENP8 confirm: SENP8 protease inhibitors, retest, confirmation, biochemical, luminescence, single concentration; shares compounds with SENP7 inh; Recombinant SENP8, Z-RLRGG-aminoluciferin luminescence, 60 min; inhibition, % at 12.5 µM; 6,200 tested, 40% active; AID 488912, 2010;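 active = mean inhibition across replicates above about 50%, limit read from the data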
SENP6 confirm: SENP6 protease inhibitors, confirmation, biochemical, luminescence, single concentration; shares compounds with SENP7 inh; recombinant SENP6, Z-RLRGG-aminoluciferin luminescence; inhibition, % at 12.5 µM; 6,200 tested, 58% active; AID 488915, 2010
SENP7 confirm: SENP7 protease inhibitors, retest, confirmation, biochemical, luminescence, single concentration | shares compounds with SENP7 inh | inhibition, % at 12.5 µM | recombinant SENP7, Z-RLRGG-aminoluciferin luminescence, 40 min | 6,200 tested, 69% active
Casp3 select: caspase-3 protease inhibitors, confirmation, selectivity assay for SENP inhibitor project, biochemical, single concentration; AID 488918, 2010; purified caspase-3, Z-DEVD-aminoluciferin luminescence, 60 min; inhibition, % at 12.5 µM; 6,200 tested, 60% active; shares compounds with SENP7 inh;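 active = mean inhibition above about 50%, limit read from the data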;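 also: plate controls were enzyme with DMSO for no effect and wells without caspase-3 for full effect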
Target sequence (P42574 28-227 limits assumed): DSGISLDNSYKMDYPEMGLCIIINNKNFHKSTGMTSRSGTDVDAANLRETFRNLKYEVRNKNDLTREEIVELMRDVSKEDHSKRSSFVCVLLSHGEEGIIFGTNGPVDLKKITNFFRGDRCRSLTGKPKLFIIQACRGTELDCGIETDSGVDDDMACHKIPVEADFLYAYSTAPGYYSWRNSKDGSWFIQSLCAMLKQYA
Luc interf: luminescence interference (SENP counter-screen); shares compounds with SENP7 inh; Pre-incubated SENP8/Z-RLRGG-aminoluciferin, luciferase luminescence interference; inhibition, % at 12.5 µM; 6,200 tested, 39% active;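 active = mean inhibition above about 50% when retested at one dose, limit read from the data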;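 also: plate controls were DMSO wells with completed reaction for no effect and substrate without enzyme for full effect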
An asterisk follows results filed as active; · = no result shown.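 The calls were made as follows, unless noted: active = mean inhibition above about 50% in the one-dose retest (limit read from the data); inactive = the rest.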

SMILES	SENP6 block	SENP8 block-1	SENP7 inh	SENP1 FRET inh	SENP8 block-2	SENP8 confirm	SENP6 confirm	SENP7 confirm	Casp3 select	Luc interf
COc1cccc(Nc2n[nH]c(=S)s2)c1	7.3	17.8	4.1	1.1	-0.5	·	·	·	·	·
CC(C)C(=O)N1CCN(c2ccccc2NC(=O)c2cc([N+](=O)[O-])ccc2N2CCOCC2)CC1	-6.3	27.6	2.8	-0.2	-3.1	·	·	·	·	·
CC(C)Cc1cc(C(=O)Nc2cccc(O)c2)no1	92.8*	2.0	91.5*	0.4	85.6*	90.6*	90.6*	99.0*	91.8*	74.6*
O=C(COC(=O)c1cccs1)c1ccc2c(c1)OCCO2	94.9*	13.5	13.9	3.2	79.9*	98.6*	99.4*	102.5*	96.9*	97.0*
O=[N+]([O-])c1ccc(O)c(/C=N/NC(=S)Nc2ccc(Cl)cc2Cl)c1	94.2*	27.9	57.1*	-77.0	87.5*	76.7*	85.3*	54.7*	35.4	6.2
CC1C(=O)Nc2ccccc2N1C(=O)C1CC1 (stereo not drawn)	6.8	37.5	4.1	-0.2	4.8	·	·	·	·	·
O=c1oc2ccccc2cc1-c1cn2cccnc2n1	58.5*	-349.0	47.4	-13.1	36.1	45.6	46.6	82.2*	81.7*	31.3
COc1ccc(CNC(=O)CCn2c(C)csc2=O)cc1	8.2	8.2	0.1	0.1	5.0	·	·	·	·	·
CCOC(=O)c1sc(NC(=O)c2ccc3nc[nH]c3c2)nc1C	80.5*	-84.0	74.5*	-63.1	73.5*	11.7	71.6*	36.1	26.0	5.2
Cc1c(C(=O)N2CCOCC2)sc(NC(=O)C(C)C)c1C#N	-4.3	4.1	9.0	-2.0	-2.9	·	·	·	·	·
CC1=NN(c2ccc(C)cc2C)C(=O)C1C(c1ccccc1)C1C(=O)N(c2ccc(C)cc2C)N=C1C (stereo not drawn)	9.7	91.5*	14.5	0.3	4.8	·	·	·	·	·
COC(=O)c1c(C(=O)OC)c(-c2cccc(F)c2)n2c1CS(=O)(=O)C2	-11.5	20.1	2.3	5.3	-3.4	·	·	·	·	·
CC1(C(=O)NS(=O)(=O)c2ccc(F)cc2F)CCN1C(=O)C1CCCCC1 (stereo not drawn)	·	7.3	·	-0.7	·	·	·	·	·	·
COc1cc(/C=N/NC(=O)c2cc(C)oc2C)ccc1O	-4.8	-35.5	-0.8	0.5	-11.1	·	·	·	·	·
CCOC(=O)C1=C(CS(=O)(=O)c2ccc(F)cc2)NC(=O)NC1c1ccc(O)c(O)c1 (stereo not drawn)	2.8	14.5	-4.2	2.4	4.3	·	·	·	·	·
COC(=O)c1c(NC(=O)c2ccccc2)sc(C(N)=O)c1C	-9.0	-281.0	-6.5	-2.8	4.2	·	·	·	·	·
Oc1ccccc1C=NCCN=Cc1ccccc1O	7.6	16.9	5.2	-5.4	-1.4	·	·	·	·	·
CCOc1ccc(-c2nnc(-c3ccccc3)o2)cc1	95.7*	-131.3	92.7*	-0.7	90.5*	9.0	8.4	9.3	1.8	2.8
Cc1ccc(-c2nc(-c3ccncc3)no2)cc1C	84.9*	2.4	78.0*	0.5	79.4*	53.3*	58.4*	76.4*	65.5*	30.0
O=C1/C(=C/c2ccccc2[N+](=O)[O-])COc2ccccc21	-4.4	5.1	-6.9	0.4	-10.8	·	·	·	·	·
O=C(NC(=S)NNS(=O)(=O)c1ccc(Cl)cc1)c1cccnc1	-7.0	2.9	6.2	-0.4	5.3	·	·	·	·	·
Nc1c(-c2n[nH]c(=S)n2-c2ccc(Cl)cc2Cl)cnn1-c1ccccc1	-28.6	27.3	2.4	2.7	3.0	·	·	·	·	·
CC(C)OCCCNC1=C(Cl)C(=O)c2ccccc2C1=O	62.5*	68.2*	16.6	1.8	22.5	25.2	51.2*	14.6	17.9	15.2
CN(C)C(CNC(=O)c1cc(S(=O)(=O)N2CCOCC2)ccc1Cl)c1cccs1 (stereo not drawn)	·	-18.8	·	-30.4	·	·	·	·	·	·
Cc1ccc(N)c2c1OCCC2=O	2.5	-166.2	1.5	-49.3	3.9	·	·	·	·	·
SMILES	SENP6 block	SENP8 block-1	SENP7 inh	SENP1 FRET inh	SENP8 block-2	SENP8 confirm	SENP6 confirm	SENP7 confirm	Casp3 select	Luc interf
COc1ccc(NC(=O)c2ccc(-c3ccccc3Cl)o2)cc1	74.6*	6.4	52.0*	-0.2	69.0*	47.5	64.3*	86.1*	48.7	5.3
CC1=NN(C(N)=S)C(=O)C1N=Nc1cccc(Cl)c1C (stereo not drawn)	93.8*	14.8	59.2*	1.5	84.5*	94.7*	94.3*	100.0*	88.0*	83.1*
Cc1ccc(C)c(OCCC(=O)OCC(=O)NC(=O)NC2CCCC2)c1	10.5	9.0	1.6	0.8	2.6	·	·	·	·	·
Cc1ccc(-n2nc3ccc(N)cc3n2)cc1Cl	89.9*	-299.5	21.7	-24.0	87.3*	11.9	63.2*	75.6*	63.2*	1.8
O=C(CC(Nc1ccc(F)cc1)C(=O)O)c1ccccc1 (stereo not drawn)	96.0*	-29.6	74.4*	-14.0	82.7*	69.2*	82.5*	90.8*	83.4*	31.0
O=C(/C=C/c1ccccc1)Nc1cccnc1	66.3*	6.6	75.8*	3.6	51.2*	-18.9	56.9*	89.5*	83.9*	72.5*
O=C(N/N=C/c1ccc2ncccc2c1)c1ccco1	66.5*	14.3	66.3*	-2.5	32.9	53.4*	52.7*	83.8*	87.2*	64.5*
COc1ccc(N(C(=O)c2snc(C(N)=O)c2N)C(C(=O)NCc2ccc(F)cc2)c2ccc(O)cc2)cc1 (stereo not drawn)	-5.5	-290.3	-12.9	-11.2	-5.6	·	·	·	·	·
Cc1c(C(=O)/C=C/c2cccs2)oc2ccc(F)cc12	51.6*	19.5	-13.2	-10.8	2.2	28.4	13.5	11.2	-3.7	21.0
CC(C)Oc1cccc(C(=O)Nc2ccc(CN3CCOCC3)cc2)c1	-11.6	10.0	6.0	1.0	-0.7	·	·	·	·	·
O=C(CSc1nnc(NC(=O)C2CC2)s1)Nc1ccc2c(c1)OCCO2	0.1	8.8	-6.1	-1.4	-2.1	·	·	·	·	·
